{
  "source": "ChEMBL document CHEMBL4411315",
  "about": "“Discovery of Novel Dual Histone Deacetylase and Mammalian Target of Rapamycin Target Inhibitors as a Promising Strategy for Cancer Therapy” (J Med Chem, 2019)",
  "key": {"[1]": {"system": "MV4-11", "assay": "Induction of apoptosis in human MV4-11 cells assessed as late apoptotic cells at 20 nM after 48 hrs by Annexin V-FITC/propidium iodide staining-based flow cytometric analysis (reference value: 5.03%)", "format": "functional"}, "[2]": {"system": "HCT-116", "assay": "Antiproliferative activity against human HCT116 cells after 72 hrs by MTT assay", "format": "functional, cell-based", "conditions": "HCT-116, 72 h"}, "[3]": {"biological_target": "Histone deacetylase 8 (Homo sapiens, UniProt Q9BY41)", "sequence (Q9BY41 whole entry)": "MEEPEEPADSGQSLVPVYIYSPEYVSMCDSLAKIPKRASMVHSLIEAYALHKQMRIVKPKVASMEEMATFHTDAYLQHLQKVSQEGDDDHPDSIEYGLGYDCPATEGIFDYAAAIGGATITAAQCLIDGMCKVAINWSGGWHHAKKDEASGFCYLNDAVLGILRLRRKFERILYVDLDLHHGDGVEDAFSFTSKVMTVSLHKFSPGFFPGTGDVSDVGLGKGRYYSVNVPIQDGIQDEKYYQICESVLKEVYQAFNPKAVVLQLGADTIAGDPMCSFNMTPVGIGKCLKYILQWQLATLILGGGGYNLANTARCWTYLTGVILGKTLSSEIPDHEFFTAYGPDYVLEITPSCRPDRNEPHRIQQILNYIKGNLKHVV", "assay": "Inhibition of recombinant full length C-terminal His-tagged human HDAC8 expressed in baculovirus expression system using Ac-peptide-AMC as substrate preincubated for 15 mins followed by substrate addition and measured after 1 hr by fluorescence assay"}, "[4]": {"biological_target": "Polyamine deacetylase HDAC10 (Homo sapiens, UniProt Q969S8)", "sequence (Q969S8 whole entry)": "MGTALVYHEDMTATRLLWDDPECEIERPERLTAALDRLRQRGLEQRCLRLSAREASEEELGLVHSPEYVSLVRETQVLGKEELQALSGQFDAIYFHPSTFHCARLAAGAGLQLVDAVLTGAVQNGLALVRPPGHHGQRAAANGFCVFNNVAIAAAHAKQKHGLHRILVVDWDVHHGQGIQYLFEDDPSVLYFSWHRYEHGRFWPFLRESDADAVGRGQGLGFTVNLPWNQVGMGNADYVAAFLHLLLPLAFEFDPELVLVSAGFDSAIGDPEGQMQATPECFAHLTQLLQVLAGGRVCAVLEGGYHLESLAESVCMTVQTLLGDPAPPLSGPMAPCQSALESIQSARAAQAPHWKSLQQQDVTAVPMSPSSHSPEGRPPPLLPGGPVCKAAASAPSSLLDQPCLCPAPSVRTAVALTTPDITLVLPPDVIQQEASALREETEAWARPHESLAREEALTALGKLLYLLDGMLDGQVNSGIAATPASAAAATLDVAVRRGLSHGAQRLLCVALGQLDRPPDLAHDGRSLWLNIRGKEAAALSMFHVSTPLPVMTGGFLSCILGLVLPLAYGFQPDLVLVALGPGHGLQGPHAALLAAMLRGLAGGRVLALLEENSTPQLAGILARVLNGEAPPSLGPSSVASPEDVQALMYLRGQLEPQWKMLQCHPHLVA", "assay": "Inhibition of recombinant full length N-terminal FLAG-tagged human HDAC10 expressed in baculovirus infected sf9 cells using Ac-peptide-AMC as substrate preincubated for 15 mins followed by substrate addition and measured after 1 hr by fluorescence assay"}, "[5]": {"biological_target": "Histone deacetylase 7 (Homo sapiens, UniProt Q8WUI4)", "sequence (Q8WUI4 whole entry)": "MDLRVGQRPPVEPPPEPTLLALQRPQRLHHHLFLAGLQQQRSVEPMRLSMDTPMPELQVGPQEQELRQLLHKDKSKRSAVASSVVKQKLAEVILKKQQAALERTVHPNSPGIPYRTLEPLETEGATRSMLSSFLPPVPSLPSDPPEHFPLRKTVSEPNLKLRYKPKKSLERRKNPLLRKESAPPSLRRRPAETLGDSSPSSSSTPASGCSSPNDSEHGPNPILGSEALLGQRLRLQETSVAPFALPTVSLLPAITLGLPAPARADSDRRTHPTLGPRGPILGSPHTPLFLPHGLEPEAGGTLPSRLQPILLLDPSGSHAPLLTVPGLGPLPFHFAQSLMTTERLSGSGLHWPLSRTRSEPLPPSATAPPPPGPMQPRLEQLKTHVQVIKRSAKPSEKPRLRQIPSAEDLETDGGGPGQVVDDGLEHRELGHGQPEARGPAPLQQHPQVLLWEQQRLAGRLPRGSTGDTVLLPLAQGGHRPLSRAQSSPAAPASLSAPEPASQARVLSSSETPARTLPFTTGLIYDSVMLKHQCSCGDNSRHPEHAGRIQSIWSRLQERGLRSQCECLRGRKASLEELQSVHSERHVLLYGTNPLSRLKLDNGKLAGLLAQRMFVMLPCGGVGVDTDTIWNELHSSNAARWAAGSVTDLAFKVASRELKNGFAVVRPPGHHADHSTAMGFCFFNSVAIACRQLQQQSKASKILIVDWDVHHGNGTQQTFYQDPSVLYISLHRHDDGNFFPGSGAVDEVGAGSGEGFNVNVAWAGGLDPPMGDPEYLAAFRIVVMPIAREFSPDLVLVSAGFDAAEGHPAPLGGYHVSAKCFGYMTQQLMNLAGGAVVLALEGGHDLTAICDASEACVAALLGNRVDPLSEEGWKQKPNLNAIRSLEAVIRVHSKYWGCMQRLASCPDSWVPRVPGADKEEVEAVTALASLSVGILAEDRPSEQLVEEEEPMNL", "assay": "Inhibition of recombinant full length N-terminal GST-tagged human HDAC7 expressed in baculovirus expression system using Ac-peptide-AMC as substrate preincubated for 15 mins followed by substrate addition and measured after 1 hr by fluorescence assay"}, "[6]": {"system": "OCI-AML-3", "assay": "Antiproliferative activity against human OCI-AML3 cells after 72 hrs by MTT assay", "format": "functional, cell-based", "conditions": "OCI-AML-3, 72 h"}, "[7]": {"biological_target": "T1, PI3-kinase p110-alpha/p85-alpha (Homo sapiens) (UniProt P27986+P42336)", "assay": "Inhibition of recombinant human full length N-terminal His-tagged/untagged p110alpha/p85alpha expressed in baculovirus expression system at 1000 nM using PIP2 as substrate after 1 hr by Kinase-Glo reagent-based assay relative to control", "how_it_was_run": "(§1)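 PI3Kα (p110α/p85α) incubated with PIP2 substrate and ATP in kinase buffer for 1 h at room temperature. Kinase-Glo reagent was then added for 15 min before luminescence read-out. Inhibition rate at 100 or 1000 nM is the mean of at least two experiments.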"}, "[8]": {"biological_target": "T1, PI3-kinase p110-alpha/p85-alpha (Homo sapiens)", "assay": "Inhibition of recombinant human full length N-terminal His-tagged/untagged p110alpha/p85alpha expressed in baculovirus expression system at 100 nM using PIP2 as substrate after 1 hr by Kinase-Glo reagent-based assay relative to control", "how_it_was_run": "as §1"}, "[9]": {"system": "MV4-11", "assay": "Cell cycle arrest in human MV4-11 cells assessed as accumulation at G0/G1 phase at 1.25 nM after 24 hrs by propidium iodide/RNase staining-based FACS analysis (reference value: 44.79%)", "format": "functional"}, "[10]": {"system": "MV4-11", "assay": "Cell cycle arrest in human MV4-11 cells assessed as accumulation at G0/G1 phase at 5 nM after 24 hrs by propidium iodide/RNase staining-based FACS analysis (reference value: 44.79%)", "format": "functional"}, "[11]": {"system": "MM1.S", "assay": "Cell cycle arrest in human MM1S cells assessed as accumulation at S phase at 1.25 nM after 24 hrs by propidium iodide/RNase staining-based FACS analysis (reference value: 24.49%)", "format": "functional"}, "[12]": {"system": "MM1.S", "assay": "Cell cycle arrest in human MM1S cells assessed as accumulation at S phase at 2.5 nM after 24 hrs by propidium iodide/RNase staining-based FACS analysis (reference value: 24.49%)", "format": "functional"}, "[13]": {"system": "MV4-11", "assay": "Induction of apoptosis in human MV4-11 cells assessed as late apoptotic cells at 10 nM after 48 hrs by Annexin V-FITC/propidium iodide staining-based flow cytometric analysis (reference value: 5.03%)", "format": "functional"}, "[14]": {"system": "MV4-11", "assay": "Induction of apoptosis in human MV4-11 cells assessed as early apoptotic cells at 20 nM after 48 hrs by Annexin V-FITC/propidium iodide staining-based flow cytometric analysis (reference value: 10.7%)", "format": "functional"}, "[15]": {"system": "MV4-11", "assay": "Induction of apoptosis in human MV4-11 cells assessed as viable cells at 40 nM after 48 hrs by Annexin V-FITC/propidium iodide staining-based flow cytometric analysis (reference value: 84.1%)", "format": "functional", "conditions": "MV4-11, 48 h, read-out: Activity"}, "[16]": {"system": "MV4-11", "assay": "Induction of apoptosis in human MV4-11 cells assessed as late apoptotic cells at 80 nM after 48 hrs by Annexin V-FITC/propidium iodide staining-based flow cytometric analysis (reference value: 5.03%)", "format": "functional"}, "[17]": {"system": "MV4-11", "assay": "Induction of apoptosis in human MV4-11 cells assessed as early apoptotic cells at 160 nM after 48 hrs by Annexin V-FITC/propidium iodide staining-based flow cytometric analysis (reference value: 10.7%)", "format": "functional"}, "[18]": {"system": "MV4-11", "assay": "Induction of apoptosis in human MV4-11 cells assessed as necrotic cells at 320 nM after 48 hrs by Annexin V-FITC/propidium iodide staining-based flow cytometric analysis (reference value: 0.17%)", "format": "functional"}, "[19]": {"system": "MM1.S", "assay": "Induction of apoptosis in human MM1S cells assessed as necrotic cells at 10 nM after 48 hrs by Annexin V-FITC/propidium iodide staining-based flow cytometric analysis (reference value: 0.32%)", "format": "functional"}, "[20]": {"system": "MM1.S", "assay": "Induction of apoptosis in human MM1S cells assessed as necrotic cells at 40 nM after 48 hrs by Annexin V-FITC/propidium iodide staining-based flow cytometric analysis (reference value: 0.32%)", "format": "functional"}, "[21]": {"system": "MM1.S", "assay": "Induction of apoptosis in human MM1S cells assessed as late apoptotic cells at 80 nM after 48 hrs by Annexin V-FITC/propidium iodide staining-based flow cytometric analysis (reference value: 0.42%)", "format": "functional"}, "[22]": {"system": "MM1.S", "assay": "Induction of apoptosis in human MM1S cells assessed as late apoptotic cells at 160 nM after 48 hrs by Annexin V-FITC/propidium iodide staining-based flow cytometric analysis (reference value: 0.42%)", "format": "functional"}, "[23]": {"system": "MM1.S", "assay": "Induction of apoptosis in human MM1S cells assessed as necrotic cells at 160 nM after 48 hrs by Annexin V-FITC/propidium iodide staining-based flow cytometric analysis (reference value: 0.32%)", "format": "functional"}, "[24]": {"system": "MM1.S", "assay": "Induction of apoptosis in human MM1S cells assessed as viable cells at 160 nM after 48 hrs by Annexin V-FITC/propidium iodide staining-based flow cytometric analysis (reference value: 98.9%)", "format": "functional", "conditions": "read-out: Activity"}, "[25]": {"biological_target": "Serine/threonine-protein kinase mTOR (Homo sapiens, UniProt P42345)", "assay": "Inhibition of mTOR in human MV4-11 cells assessed as decrease in Akt phosphorylation at S473 residues at 0.01 to 10 uM after 24 hrs by Western blot analysis", "format": "cell-based", "how_it_was_run": "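Treatment of MV4-11 cells lasted 24 h at 0.01, 0.1, 1 and 10 μM. Lysis in RIPA buffer and BCA quantitation, then 30 μg protein by SDS-PAGE, PVDF transfer, 5% milk block, primary antibody overnight at 4 °C, HRP secondary 1 h and ECL detection. p-p70S6K (T389), p-4EBP1 (S65), p-Akt (S473) and p-ERK were probed.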"}, "[26]": {"assay": "Toxicity against NOD/SCID mouse xenografted with human MM1S cells assessed as effect on body weight at 10 mg/kg, iv administered every 2 days for 5 days", "format": "organism-based", "conditions": "in vivo", "how_it_was_run": "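Female NOD/SCID mice, 5-6 weeks old, received 10^7 MM1S cells in 100 μL serum-free RPMI 1640 s.c. into the right flank. At 100-200 mm3 tumours they were randomised, 6 mice per group. Tumours were measured by caliper every 2 days. At the end, tumours were excised and weighed. Survivors are reported per group.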"}},
  "note": "Activity calls are given as the source filed them. The rule behind the calls is not given here.",
  "data": [
    {"smiles": "C[C@@H]1CN(C(=O)Nc2ccc(-c3nc(N4CCOCC4)c4cnn(CCCCCCC(=O)NO)c4n3)cc2)CCO1", "values": [
      {"measurement": "Activity", "setting": "[1]", "result": 38.4, "unit": "%"},
      {"measurement": "IC50", "setting": "[2]", "result": 17.2, "unit": "nM"},
      {"measurement": "IC50", "setting": "[3]", "result": 1.28, "unit": "nM"},
      {"measurement": "IC50", "setting": "[4]", "result": 0.58, "unit": "nM"},
      {"measurement": "IC50", "setting": "[5]", "result": "> 1000", "unit": "nM"},
      {"measurement": "IC50", "setting": "[6]", "result": 9.98, "unit": "nM"},
      {"measurement": "inhibition", "setting": "[7]", "result": 57.3, "unit": "%"},
      {"measurement": "inhibition", "setting": "[8]", "result": 28.3, "unit": "%"},
      {"measurement": "Activity", "setting": "[9]", "result": 46.85, "unit": "%"},
      {"measurement": "Activity", "setting": "[10]", "result": 64.69, "unit": "%"},
      {"measurement": "Activity", "setting": "[11]", "result": 22.05, "unit": "%"},
      {"measurement": "Activity", "setting": "[12]", "result": 21.59, "unit": "%"},
      {"measurement": "Activity", "setting": "[13]", "result": 9.91, "unit": "%"},
      {"measurement": "Activity", "setting": "[14]", "result": 38.2, "unit": "%"},
      {"measurement": "viability at 0.04 µM", "setting": "[15]", "result": 2.99, "unit": "%"},
      {"measurement": "Activity", "setting": "[16]", "result": 56.5, "unit": "%"},
      {"measurement": "Activity", "setting": "[17]", "result": 34.7, "unit": "%"},
      {"measurement": "Activity", "setting": "[18]", "result": 1.62, "unit": "%"},
      {"measurement": "Activity", "setting": "[19]", "result": 0.31, "unit": "%"},
      {"measurement": "Activity", "setting": "[20]", "result": 2.08, "unit": "%"},
      {"measurement": "Activity", "setting": "[21]", "result": 40.5, "unit": "%"},
      {"measurement": "Activity", "setting": "[22]", "result": 63.3, "unit": "%"},
      {"measurement": "Activity", "setting": "[23]", "result": 3.39, "unit": "%"},
      {"measurement": "viability at 0.16 µM", "setting": "[24]", "result": 13.8, "unit": "%"},
      {"measurement": "inhibition", "setting": "[25]", "result": "Active"},
      {"measurement": "Activity", "setting": "[26]", "result": "Non-Toxic"}
    ]}
  ]
}
